Screening data: PubChem BioAssay, Sanford-Burnham Center for Chemical Genomics
EBI2 block – EBI2 receptor antagonists, beta-arrestin recruitment, primary screen, cell-based, luminescence, 7a,25-OHC stimulation, uHTS | G-protein coupled receptor 183 (Homo sapiens), P32249 | 7a,25-OHC stimulated | inhibition, % at 5 µM | 0.81% of 360,000 active | AID 651636, 2012; in the data active = inhibition above about 38%;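 also: enzyme fragment complementation signal reports receptor beta-arrestin coupling in cells; 0% = agonist plus DMSO wells and 100% = wells without agonist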
Target sequence (P32249 whole entry, looked up, the tested form may be a part): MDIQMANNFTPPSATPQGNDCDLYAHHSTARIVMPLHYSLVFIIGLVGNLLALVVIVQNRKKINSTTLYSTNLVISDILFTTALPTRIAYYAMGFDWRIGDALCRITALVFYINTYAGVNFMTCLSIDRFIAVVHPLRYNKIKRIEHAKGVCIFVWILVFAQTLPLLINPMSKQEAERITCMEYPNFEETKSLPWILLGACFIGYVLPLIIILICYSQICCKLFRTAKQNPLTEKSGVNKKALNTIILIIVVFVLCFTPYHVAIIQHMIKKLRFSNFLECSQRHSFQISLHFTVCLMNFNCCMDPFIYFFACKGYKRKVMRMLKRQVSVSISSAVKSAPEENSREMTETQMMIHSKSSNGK
NR3A LBD binder – binders of NR3A ligand-binding domain, primary screen, biophysical, differential scanning fluorimetry, uHTS | NR3A LBD differential scanning fluorimetry, Tm shift; 0% = protein alone, 100% = glycine-bound protein | Tm shift relative to glycine control, % at 25 µM | 2.5% of 340,000 active;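 active = melting temperature shift of at least 10% of the positive control shift, at one fixed dose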
SENP1 inh – human SENP1 catalytic domain inhibitors, primary screen, biochemical, FRET, uHTS; AID 624204, 2012; inhibition, % at 10 µM; 0.21% of 360,000 active; recombinant SENP1 catalytic domain, CyPet-SUMO1-YPet FRET cleavage; Sentrin-specific protease 1 (Homo sapiens), Q9P0U3;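 active = inhibition at least 30% at 10 µM, raw YFP signal under a set limit, fluorescence ratio 0.5 to 1.5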;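 also: 0% = enzyme with DMSO and 100% = no enzyme wells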
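Assay system: hSENP1 catalytic domain, recombinant. Amount: SENP1 enzyme, 20 pM final. Schedule: 50 min reaction, RT, dark. Technique: FRET, CFP and YFP emission. Control set: no-enzyme wells low, DMSO-plus-enzyme wells high control.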
MPTP block – mitochondrial permeability transition pore inhibitors, primary screen, biochemical, isolated mouse mitochondria, absorbance; inhibition, % at 10 µM; Ca2+ swelling absorbance, 30 min; 1.4% of 360,000 active; AID 602449, 2012;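 active = inhibition of 50% or more, scaled per plate between neutral and stimulator controls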;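 also: 0% = DMSO wells given calcium and 100% = 1 mM EGTA wells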
EBI2 conf – EBI2 antagonist hit retest, beta-arrestin, confirmation, cell-based, single concentration, luminescence, 7a,25-OHC stimulation. shares compounds with EBI2 block. 7a,25-OHC antagonism. inhibition, % at 5 µM. 29% of 2,400 active. AID 651997, 2013;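 active = inhibition of at least 50%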
EBI2 ag – EBI2 agonist activity of antagonist hits, confirmation, counter-screen for EBI2 antagonist project, cell-based, single concentration, agonist mode, luminescence; activation, % at 5 µM; shares compounds with EBI2 block; EBI2-expressing cells, 60 min; 0% vehicle, 100% 7α,25-dihydroxycholesterol control; 2,400 tested, under 10 active;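 active = activation of at least 50%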
bGal cs – E. coli beta-galactosidase enzyme inhibition, confirmation, counter-screen for EBI2 antagonist project, biochemical, luminescence, single concentration; shares compounds with EBI2 block; purified beta-galactosidase, luminescent Galacton Star, 15 min; inhibition, % at 5 µM; 1% of 2,400 active;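 active = replicate-average signal at least 3 plate SD below neutral wells, shown as high inhibition, flagging enzyme-inhibiting false positives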;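 also: 0% = DMSO wells with enzyme and 100% = wells lacking enzyme; higher means stronger loss of beta-gal luminescence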
* = called active by the depositor; · = no result given. A selection: hits, their analogues and other compounds. The true share with any hit is near 4.4%.

SMILES	EBI2 block	NR3A LBD binder	SENP1 inh	MPTP block	EBI2 conf	EBI2 ag	bGal cs
COc1ccccc1NC(=O)CN1CCN(CC(=O)Nc2ccc(Cl)c(C(F)(F)F)c2)CC1	30	-5	-3	3	·	·	·
CCN1C(=O)/C(=C/c2nc3ccccc3c(=O)n2-c2ccccc2)c2ccccc21	45*	-1	-1	-2	51*	2	-1
CCc1nnc(NS(=O)(=O)c2ccc(NC(=O)c3cc(Cl)ccc3OC)cc2)s1	-15	5	0	0	·	·	·
COc1ccc(OCCn2c(=N)n(CCO)c3ccccc32)cc1	4	-3	1	3	·	·	·
Cc1ccc(CNC(=O)C2CCC(CNS(=O)(=O)c3cccc4cccnc34)CC2)cc1 (centres undefined)	50*	-2	0	0	39	-1	-10
CCOc1cc(C(=O)Nc2ccc(N3CCOCC3)cc2)cc(Br)c1OC	-1	1	1	4	·	·	·
COc1ccc(NC(=O)c2csc(Cc3ccccc3)n2)cc1	40*	-1	2	-1	35	0	-17
O=S(=O)(Nc1nccs1)c1cnc(Cl)c(Br)c1	-17	-3	0	4	·	·	·
COc1ccc(CNC(=O)C2CCN(c3nc(-c4ccccc4)nc4c3CCC4)CC2)cc1	15	-3	-6	2	·	·	·
O=C(CSc1nc2cc([N+](=O)[O-])ccc2n1-c1ccccc1)NCc1ccc2c(c1)OCO2	55*	-13	2	9	24	-1	-8
CCC(C)(C)NC(=O)CCCSc1nc2ccccc2[nH]1	6	0	0	2	·	·	·
O=C(c1ccco1)N1CCN(CC(O)COc2ccc(Br)cc2)CC1 (centres undefined)	51*	-1	1	4	3	-2	-6
CC(=O)N(Cc1ccco1)c1nc(C(=O)Nc2ccc(Cl)cc2)c(C)s1	61*	-12	-24	-1	17	1	7
Cc1cccc(C(=O)Nc2sc(C)c(-c3ccccc3)c2C#N)c1	5	-4	-25	1	·	·	·
COc1ccccc1-c1cc(C(=O)N2CCN(S(=O)(=O)c3ccc(C)cc3)CC2)[nH]n1	62*	0	1	-1	41	3	-20
C/C(=N\NC(=O)c1ccc(F)cc1)c1ccccn1	64*	12*	0	0	84*	-2	-10
COc1ccc(S(=O)(=O)N2CCN(C(=O)c3cc(C)oc3C)CC2)cc1OC	1	1	-1	-1	·	·	·
Cc1ccc2c(c1)-c1c(cnn1CC(=O)N(Cc1ccco1)C1CCCCC1)CO2	47*	2	-1	0	29	1	2
CN1C(=O)[C@H]2[C@@H](c3ccc(C(F)(F)F)cc3)N[C@]3(CCCN(Cc4cccn4C)C3=O)[C@H]2C1=O	-4	·	0	1	·	·	·
CC(C)c1cc(C(=O)N/N=C/c2cccnc2)n[nH]1	-13	-1	1	0	·	·	·
Cc1cccc(Oc2ncc(-c3ccc(Cl)cc3)cn2)c1C	52*	-3	-1	3	27	0	2
Fc1ccccc1CNc1ncnc2sccc12	-3	0	-29	24	·	·	·
O=C(N/C(=C/c1cccs1)C(=O)N1CCOCC1)c1ccccc1	-8	2	1	-1	·	·	·
COc1ccccc1N1CCN(C(=O)c2cc3c(s2)-c2ccccc2OC3)CC1	85*	-1	-1	0	82*	2	-8
c1ccc2oc(NC3=NCN(C4CCCCC4)CN3)nc2c1	-10	1	3	-2	·	·	·
